# Shown are actives, neighbours in structure and some others; about 1.5% of the full set was active somewhere.
# FLuc act counter: affects firefly luciferase, flagging false hits in luciferase stimulation screens; ATPlite luciferase biochemical, luminescence, 10 min; 0 = ATP-free wells, 1 = DMSO control; P08659; activation factor at 10 µM; 200,000 tested, under 10 active;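 active means luciferase activation factor, scaled between plate controls, of at least 2 with compound at 10 µM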
# Target sequence (P08659 whole entry, looked up): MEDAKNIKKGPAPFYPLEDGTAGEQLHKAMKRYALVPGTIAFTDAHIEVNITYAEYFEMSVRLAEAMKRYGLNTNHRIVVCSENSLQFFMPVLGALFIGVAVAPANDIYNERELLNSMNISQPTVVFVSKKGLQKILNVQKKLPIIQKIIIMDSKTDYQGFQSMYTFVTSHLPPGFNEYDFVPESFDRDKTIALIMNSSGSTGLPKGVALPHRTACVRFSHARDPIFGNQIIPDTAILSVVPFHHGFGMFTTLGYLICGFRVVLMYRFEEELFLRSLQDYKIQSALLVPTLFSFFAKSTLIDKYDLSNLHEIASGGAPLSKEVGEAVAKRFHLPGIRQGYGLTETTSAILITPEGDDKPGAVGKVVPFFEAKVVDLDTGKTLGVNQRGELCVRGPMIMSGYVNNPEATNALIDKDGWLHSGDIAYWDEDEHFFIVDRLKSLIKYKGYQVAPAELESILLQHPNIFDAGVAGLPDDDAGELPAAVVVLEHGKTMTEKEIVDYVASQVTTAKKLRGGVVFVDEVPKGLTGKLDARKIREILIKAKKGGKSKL
#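 Material: luciferase plus luciferin reagent, cell-free. Medium: PBS buffer for ATP. Also added: ATP substrate, dispensed from a 10.24 µM working solution in PBS. Doses: test compounds dosed from 2 mM stocks in 100% DMSO. Incubation: 10 min post-reagent at room temperature. Technique: light output (luminescence). Read-out basis: luminescence gain marking luciferase activators.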
# PPC-1+TRAIL kill: kills PPC-1 cancer cells in the presence of TRAIL; PPC-1 cells + TRAIL, ATPLite viability luminescence; cell killing (% activity), % at 4 µM or 5 µM; 220,000 tested, 0.41% active; AID 1443;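 active means cell killing above 50% in the first pass at 4 µM, then a duplicate retest at 5 µM averaging 50% or more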;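 further: plate controls were cells with TRAIL plus DMSO for no effect and medium-only wells lacking cells for full effect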
# FLuc inh counter: Photinus pyralis luciferase inhibition counter-screen | P08659 | ATPLite firefly luciferase biochemical luminescence, 10 min | inhibition, % at 10 µM | 200,000 tested, 1.5% active | AID 1006;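 active means inhibition above about 50% when tested at 10 µM, limit read from the data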
# TRAIL sens C8: sensitizes caspase-8 expressing cells to TRAIL | NB7+C8 cells + TRAIL, ATPlite viability luminescence | inhibition (viability loss, TRAIL sensitization), % at 10 µM | 360,000 tested, 1% active | AID 624354;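 active means compounds causing at least 50% loss of cell viability in the single-dose screen, relative to plate controls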
# Starred values were filed as active, the others as inactive; . = no result shown.
SMILES,FLuc act counter,PPC-1+TRAIL kill,FLuc inh counter,TRAIL sens C8
Cc1ccccc1-n1c(/C=C/c2ccccn2)nc2ccccc2c1=O,.,22.1,.,-13.4
COc1ccc(OC(=O)N(C)C[C@H]2OCc3cnnn3CCCC(=O)N([C@H](C)CO)C[C@@H]2C)cc1,.,.,.,2.4
CN(C(=O)Cc1ccc(Cl)c(Cl)c1)C(CN1CCCC1)c1cccc(OCC(=O)O)c1 (configuration not stated),.,.,.,2.7
CC1OC(OC2C(O)CC(OC3C(O)CC(OC4CCC5(C)C(CCC6C5CCC5(C)C(C7=CC(=O)OC7)C(O)CC65O)C4)OC3C)OC2C)CC(O)C1O (configuration not stated),.,.,.,60.5*
CC(C)C1C(C#N)=C(N)Oc2c1c(=O)oc1ccccc21 (configuration not stated),.,.,.,-2.7
CN(C)C(=O)Oc1ccc(OCc2nc3ccccc3[nH]2)cc1,0.2,45.8,80.0*,68.3*
ClCCN(CCCl)c1ccc(-n2cnc3c(Cl)ncnc32)cc1,.,.,.,86.1*
CCOC(=O)[C@]12Cc3cc(OC)ccc3[C@H]1N(C)C(=O)c1ccccc12,.,.,.,14.1
CC(=O)OCC12CC(OC(=O)CC(C)C)C(C)=CC1OC1C(O)C(OC(C)=O)C2(C)C12CO2 (configuration not stated),.,.,.,56.5*
CCOC(=O)[C@]12Cc3c(cc(OC)c(OC)c3OC)[C@H]1N(CCC(=O)OC)C(=O)c1ccccc12,.,.,.,18.0
CC(C)(C)n1nnnc1C(C1CC1)N1CCC2(CC1)C(=O)NCN2c1ccccc1 (configuration not stated),.,.,.,1.1
N#CC1c2ccccc2-n2nncc2CN1Cc1cc(Cl)cc(Cl)c1 (configuration not stated),.,.,.,75.9*
CN1C2CCC1/C(=C/c1ccccn1)C(=O)/C2=C\c1ccccn1,1.1,40.9,-9.2,85.9*
CN(Cc1cccc(-c2ccncc2)c1)C(=O)Oc1ccc([N+](=O)[O-])cc1,.,.,.,20.6
O=c1[nH]c(O)c(N=Nc2ccc3c(c2)OCCO3)c(=O)[nH]1,0.3,23.6,69.1*,45.0
O=c1[nH]c(=S)[nH]c(O)c1N=Nc1ccc2c(c1)OCO2,0.5,20.1,53.4*,17.4
O=[N+]([O-])c1ccc(N2CCOCC2)c2c1no[n+]2[O-],.,.,.,93.6*
O=c1ccc2cc3ccoc3c(O)c2o1,.,.,.,-3.9
CC(=O)C1C(N2CC2)CC2C3CCC4=CC(=O)CCC4(C)C3CCC21C (configuration not stated),.,.,.,5.9
COc1ccc(C[C@H]2NC[C@H](O)[C@H]2OC(C)=O)cc1,.,.,.,86.0*
COC(=O)C1=CCCN(C)C1,1,5.1,-0.6,11.7
CS(=O)(=O)c1ccc(C2=C(CNC(=O)c3cccs3)[C@H]3CC[C@@H](C2)N3Cc2ccco2)cc1,.,.,.,6.2
CCOC(=O)[C@]12Cc3cc(OC)ccc3[C@H]1N(C1CCCCC1)C(=O)c1ccccc12,.,.,.,84.9*
C[C@]12CCC3C(CCC4=CC(O)CC[C@@]43/C=N/O)C1(O)CCC2C1=CC(=O)OC1 (some centres not stated),.,.,.,51.7*
CC12CCC3C(CCC4(O)CC(O)CCC34C=NO)C1(O)CCC2C1=COC(=O)C1 (configuration not stated),.,.,.,68.5*
SMILES,FLuc act counter,PPC-1+TRAIL kill,FLuc inh counter,TRAIL sens C8
O=[N+]([O-])c1ccc(N2CCOCC2)c2cccnc12,1,-9.2,-2.9,-11.9
CN(C)C(=O)Oc1ccc(OC(=O)N(C)C)cc1,1.1,1.5,-9.6,-8.9
CCOP(=O)(Nc1ccc2c(c1)C(=NNC(N)=S)c1ccccc1-2)OCC,.,.,.,5.0
CNC(=O)Oc1ccc(-c2cn3cc(Cl)ccc3n2)cc1,0.1,54.6*,93.2*,83.7*
NS(=O)(=O)c1ccc(N=Nc2c(O)[nH]c(=S)[nH]c2=O)cc1,.,13.2,.,-2.5
CNC(=O)Oc1cccc(-c2cn3cc(OC(=O)NC)ccc3n2)c1,0.3,-7.8,73.2*,14.8
N[C@@H](Cc1ccc(N(CCCl)CCCl)cc1)C(=O)O,.,.,.,4.6
C[C@]12CC[C@H]3[C@@H](CC[C@]4(O)C[C@@H](O)CC[C@]34C=O)[C@@]1(O)CC[C@@H]2C1=CC(=O)OC1,.,.,.,61.2*
CC12CC[C@H]3[C@@H](CCC4(O)C[C@H](O)CCC34/C=N/NC(=O)c3ccccc3Cl)C1(O)CCC2C1=CC(=O)OC1 (some centres not stated),.,3.0,.,7.9
CCCCN=C[C@]12CCC(O)CC1(O)CCC1[C@@H]2CC[C@]2(C)[C@H](C3C=CC(=O)O3)CCC12O (some centres not stated),.,.,.,42.2
CCOP(=S)(OCC)Oc1nc(Cl)c(Cl)cc1Cl,.,.,.,-13.2
CC12CCC3C(CCC4(O)CC(O)CCC34C=O)C1(O)CCC2C1=CC(=O)OC1 (configuration not stated),.,.,.,69.1*
O=c1[nH]c2ccccc2n1C1CCN(C(c2cc3ccccc3o2)c2nnnn2Cc2ccccc2)CC1 (configuration not stated),.,.,.,86.6*
COc1ccc(N=Nc2c(O)[nH]c(=S)[nH]c2=O)cc1,0.4,11.2,59.0*,19.6
COc1ccc(CN2Cc3cnnn3-c3ccccc3C2C#N)cc1 (configuration not stated),.,.,.,47.9
CCOC(=O)[C@]12Cc3cc(Cl)ccc3[C@H]1N(C1CCCCC1)C(=O)c1ccccc12,.,.,.,95.5*
CCOc1ccc(-c2c(C)n(-c3ccc(OCC)cc3)c3[n+]2CCCCC3)cc1,.,48.0,.,51.7*
O=c1[nH]c2ccccc2n1C1CCN(C(c2cccs2)c2nnnn2-c2ccc3c(c2)OCCO3)CC1 (configuration not stated),.,.,.,2.9
CC1=C(O)C(=O)C=C2C1=CC=C1C2(C)CCC2(C)C3CC(C)(C(=O)O)CCC3(C)CCC12C (configuration not stated),.,.,.,88.9*
CCC(C)c1cnc(CC(C)C)c(=O)n1O (configuration not stated),.,.,.,2.8
C=C1C(=O)OC2CCN3CC=C(COC(=O)C(C)(O)C4(CO4)C1C)C23 (configuration not stated),.,.,.,4.4
O=c1[nH]c(=S)[nH]c(O)c1N=Nc1ccc(OC(F)F)cc1,0.4,25.9,56.8*,25.7
CC1OC(OC2C=C3CCC4C(CCC5(C)C(c6ccc(=O)oc6)CCC45O)C3(C)CC2)C(O)C(OC2OC(CO)C(O)C(O)C2O)C1O (configuration not stated),.,.,.,74.5*
C[C@H]1O[C@@H](OC2CC[C@]3(C=O)[C@H]4CC[C@]5(C)[C@@H](C6=CC(=O)OC6)CC[C@]5(O)[C@@H]4CC[C@]3(O)C2)CC2OC(C)(C)OC21 (some centres not stated),.,.,.,48.3*
COC1CCC(OC2CC(C3(C)CCC4(CC(O)C(C)C(C(C)/C=C(\C)C(=O)C(C)CC(C)C(=O)O)O4)O3)OC3(OC(C4OC(O)(CO)C(C)CC4C)CC3C)C2C)OC1C (configuration not stated),.,.,.,81.4*
